{"data": "Experimental data from different studies"}
{"SMILES": "C=CC(=O)N(C)CCOc1c(N)ncnc1-c1cc(F)cc(NC(=O)c2ccc(C3CC3)cc2F)c1C", "host": "human", "medium": "blood", "route": "oral", "dose": "200 mg", "notes": "single dose, healthy volunteers", "Tmax [h]": 1.25}
{"SMILES": "CC(C)(Sc1ccncc1-c1ccc(C#N)c2ccccc12)C(=O)O", "host": "male human", "medium": "plasma", "route": "oral", "dose": "20 mg", "notes": "single dose, fed, healthy volunteers", "Tmax [h]": 1.25}
{"SMILES": "CC(C)(O)c1ccccc1-c1ccc2[nH]c(/C=C/c3ccc(C(F)(F)F)cc3)nc2c1", "host": "male human", "medium": "plasma", "route": "oral", "dose": "50 mg", "notes": "single dose, fasted", "Tmax [h]": 2.9}
{"SMILES": "CC(C)n1cc(C#N)c2cc(-n3cc(C(=O)O)cn3)ccc21", "host": "human", "medium": "plasma", "route": "oral", "dose": "25 mg", "notes": "single dose, fasted, healthy volunteers", "Tmax [h]": 2.3}
{"SMILES": "COc1ccc([C@@H]2CN(C(=O)[C@@H](O)CO)C[C@@]2(C)[C@@H](C)O)cc1OC1CN(c2ccc(C)cn2)C1", "host": "human", "medium": "plasma", "route": "oral", "dose": "40 mg", "notes": "single dose, healthy volunteers", "Tmax [h]": 3.88}
{"SMILES": "COc1cc(N2CCC(N3CCN(C)CC3)CC2)ccc1Nc1ncnc(Nc2ccccc2S(=O)(=O)C(C)C)n1", "host": "human", "medium": "plasma", "route": "oral", "dose": "325 mg", "notes": "multiple doses, patients", "Tmax [h]": 3.75}
{"SMILES": "CCc1nc2c(C)cc(N3CCN(CC(=O)N4CC(O)C4)CC3)cn2c1N(C)c1nc(-c2ccc(F)cc2)c(C#N)s1", "host": "human", "medium": "plasma", "route": "intravenous", "dose": "0.1 mg", "notes": "fasted, healthy volunteers", "Tmax [h]": 0}
{"SMILES": "C[C@@H](Nc1cc(F)cc(F)c1)c1cc(C(=O)N(C)C)cc2c(=O)cc(N3CCOCC3)oc12", "host": "human", "medium": "plasma", "route": "oral", "dose": "360 mg", "notes": "single dose, patients", "Tmax [h]": 1.53}
{"SMILES": "Cn1cc(-c2ccc(S(=O)(=O)[C@@H]3C[C@@H](C(=O)NC4(C#N)CC4)N(C(=O)C4(C(F)(F)F)CC4)C3)c(C(F)(F)F)c2)cn1", "host": "human", "medium": "plasma", "route": "oral", "dose": "300 mg", "notes": "single dose, fasted, healthy volunteers", "Tmax [h]": 3.5}
